According to ChEMBL document CHEMBL5329184, “Design, synthesis, electrochemistry and anti-trypanosomatid hit/lead identification of nitrofuranylazines” (RSC Med Chem, 2023):

Experiments:
in vitro [1] = details: monkey, Vero cells
in vitro [2] = details: monkey, Vero cells; remark: listed apart in the source
Trypanosoma cruzi [3] = assay: Antitrypanosomal activity against bloodstream Trypanosoma cruzi trypomastigotes infected in African green monkey Vero cells assessed as parasite growth inhibition incubated for 48 hrs by resazurin assay
[4] = Selectivity index, ratio of IC50 for cytotoxicity against African green monkey Vero cells assessed as inhibition of cell growth to IC50 for antitrypanosomal activity against Trypanosoma cruzi trypomastigotes assessed as parasite growth inhibition; format: toxicity, cell-based; details: read-out: Ratio IC50
THP-1 = assay: cells; format: functional, cell-based; details: Homo sapiens, THP-1, 72 h
[5] = Selectivity index, ratio of IC50 for cytotoxicity against human THP-1 cells assessed as inhibition of cell growth to IC50 for antitrypanosomal activity against Trypanosoma cruzi trypomastigotes assessed as parasite growth inhibition; format: functional
Leishmania donovani [6] = assay: Antileishmanial activity against Leishmania donovani MHOM/IN/95/9515 amastigote assessed as inhibition of parasite growth incubated for 72 hrs by resazurin staining based analysis; details: MHOM/IN/95/9515, 72 h
Leishmania major [7] = assay: Antileishmanial activity against Leishmania major IR-173 promastigotes assessed as inhibition of parasite growth incubated for 48 hrs by resazurin staining based analysis; format: functional, organism-based; details: IR-173, 48 h
How it was run: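 Logarithmic-phase promastigotes (1.25 × 10^6 cells per mL) grown in supplemented M199 with 10% FBS, pH 7.3–7.4, 26 °C. […] 48 h at 26 °C, then resazurin 24 h in the dark. Absorbance 570 minus 600 nm. IC50 by non-linear regression, mean ± SD of three biological replicates.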

Trypanosoma cruzi [8] = assay: Antitrypanosomal activity against Trypanosoma cruzi epimastigotes assessed as parasite growth inhibition incubated for 48 hrs by resazurin staining based analysis; format: functional, organism-based
Leishmania major [9] = assay: Antileishmanial activity against Leishmania major IR-173 amastigote assessed as inhibition of parasite growth incubated for 72 hrs by resazurin staining based analysis; details: IR-173, 72 h
Leishmania donovani [10] = assay: Antileishmanial activity against Leishmania donovani MHOM/IN/95/9515 promastigotes assessed as inhibition of parasite growth incubated for 48 hrs by resazurin staining based analysis; format: functional, organism-based; details: MHOM/IN/95/9515, 48 h
[11] = Selectivity index, ratio of IC50 for cytotoxicity against human THP-1 cells assessed as inhibition of cell growth to IC50 for antileishmanial activity against Leishmania donovani MHOM/IN/95/9515 amastigote assessed as inhibition of parasite growth; format: functional
Leishmania donovani [12] = assay: Selectivity index, ratio of IC50 for antileishmanial activity against Leishmania donovani MHOM/IN/95/9515 promastigotes assessed as inhibition of parasite growth to IC50 for antileishmanial activity against Leishmania donovani MHOM/IN/95/9515 amastigote assessed as inhibition of parasite growth; format: functional
in vitro [13] = details: monkey, Vero cells; remark: listed apart in the source
in vitro [14] = details: monkey, Vero cells; remark: listed apart in the source
Leishmania major [15] = assay: Selectivity index, ratio of IC50 for antileishmanial activity against Leishmania major IR-173 promastigotes assessed as inhibition of parasite growth to IC50 for antileishmanial activity against Leishmania major IR-173 amastigote assessed as inhibition of parasite growth; format: functional
[16] = Selectivity index, ratio of IC50 for cytotoxicity against African green monkey Vero cells assessed as inhibition of cell growth to IC50 for antitrypanosomal activity against Trypanosoma cruzi epimastigotes assessed as parasite growth inhibition; format: toxicity, cell-based; details: read-out: Ratio IC50
Trypanosoma cruzi [17] = assay: Selectivity index, ratio of IC50 for antitrypanosomal activity against Trypanosoma cruzi epimastigote assessed as parasite growth inhibition to IC50 for antitrypanosomal activity against Trypanosoma cruzi trypomastigotes assessed as parasite growth inhibition; format: functional

| SMILES | selectivity ratio (in vitro [1]) | selectivity ratio (in vitro [2]) | IC50 (Trypanosoma cruzi [3]) | selectivity ratio [4] | IC50 (THP-1) | Ratio IC50 [5] | IC50 (Leishmania donovani [6]) | IC50 (Leishmania major [7]) | IC50 (Trypanosoma cruzi [8]) | IC50 (Leishmania major [9]) | IC50 (Leishmania donovani [10]) | Ratio IC50 [11] | Ratio IC50 (Leishmania donovani [12]) | selectivity ratio (in vitro [13]) | selectivity ratio (in vitro [14]) | Ratio IC50 (Leishmania major [15]) | selectivity ratio [16] | Ratio IC50 (Trypanosoma cruzi [17]) |
| --- | --- | --- | --- | --- | --- | --- | --- | --- | --- | --- | --- | --- | --- | --- | --- | --- | --- | --- |
| O=[N+]([O-])c1ccc(/C=N/N=C/c2ccc(F)cc2)s1 | 26 | 50 | 6.56 µM | 15 | > 100 µM | 15 | > 10 µM | 3.79 µM | > 10 µM | > 10 µM | 2 µM |  |  |  |  |  |  |  |
| O=C1OCCN1/N=C/c1ccc([N+](=O)[O-])o1 [FURAZOLIDONE] |  |  |  |  |  |  | 2.7 µM | 0.34 µM |  | 5.61 µM | 0.28 µM |  |  |  |  |  |  |  |
| O=[N+]([O-])c1ccc(/C=N/N=C/c2ccco2)cc1 |  |  | > 10 µM |  |  |  | > 10 µM | > 10 µM | > 10 µM | > 10 µM | > 10 µM |  |  |  |  |  |  |  |
| O=[N+]([O-])c1ccc(/C=N/N=C/c2ccc(O)cc2)s1 | 15 | 20 | 3.04 µM | 11 | 22.9 µM | 8 | 0.34 µM | 2.22 µM | > 10 µM | > 10 µM | 1.66 µM | 67 | 4.88 | 97 |  |  |  |  |
| O=Cc1ccc([N+](=O)[O-])s1 | 3 | 2 | 1.62 µM | 8 | 26.7 µM | 16 | > 10 µM | 3.75 µM | > 10 µM | > 10 µM | 5.07 µM |  |  |  |  |  |  |  |
| O=[N+]([O-])c1ccc(/C=N/N=C/c2ccc(Cl)cc2)o1 | 238 | 149 | 3.05 µM | 33 | > 100 µM | 33 | > 10 µM | 0.42 µM | 2.41 µM | 2.47 µM | 0.67 µM |  |  |  | 40 | 0.17 | 41 | 0.79 |
| O=[N+]([O-])c1ccc(/C=N/N=C/c2ccccc2)o1 | 14 | 11 | 2.31 µM | 7 | > 100 µM | 42 | > 10 µM | 1.19 µM | 7.66 µM | > 10 µM | 1.45 µM |  |  |  |  |  | 2 | 3.32 |
| O=[N+]([O-])c1ccc(/C=N/N=C/c2ccc(O)cc2)o1 | 29 | 18 | 1.74 µM | 11 | 46.2 µM | 27 | 2.7 µM | 0.64 µM | 7.3 µM | > 10 µM | 1.02 µM | 17 | 0.38 | 7 |  |  | 3 | 4.2 |
| Cc1ccc(/C=N/N=C/c2ccc([N+](=O)[O-])o2)cc1 | 238 | 132 | 4.04 µM | 25 | > 100 µM | 25 | > 10 µM | 0.42 µM | 3.69 µM | > 10 µM | 0.76 µM |  |  |  |  |  | 27 | 0.91 |
| COc1ccc(/C=N/N=C/c2ccc([N+](=O)[O-])o2)cc1 | 57 | 44 | 6.14 µM | 8 | > 100 µM | 16 | 2.28 µM | 0.89 µM | 4.92 µM | > 10 µM | 1.16 µM | 44 | 0.51 | 22 |  |  | 10 | 0.8 |
| NC(=O)N/N=C/c1ccc([N+](=O)[O-])o1 [NITROFURAZONE] | 54 | 54 | 2.23 µM | 45 | > 100 µM | 45 | 1.69 µM | 1.85 µM | 7.83 µM | > 10 µM | 1.85 µM |  | 1.09 | 59 |  |  | 13 | 3.5 |
| O=[N+]([O-])c1ccc(/C=N/N=C/c2ccc(OCc3ccccc3)cc2)o1 | 222 | 62 | > 10 µM |  | > 100 µM |  | 0.25 µM | 0.45 µM | 95.2 µM | > 10 µM | 1.61 µM | 400 | 6.44 | 400 |  |  | 1 |  |
| O=[N+]([O-])c1ccc(/C=N/N=C/c2ccc(OCc3ccccc3)cc2)s1 | 23 |  |  |  | > 100 µM |  |  | 4.39 µM |  | > 10 µM |  |  |  |  |  |  |  |  |
| O=C(Cn1ccnc1[N+](=O)[O-])NCc1ccccc1 [BENZNIDAZOLE] |  |  | 4.79 µM | 21 | > 100 µM | 21 |  |  |  |  |  |  |  |  |  |  |  |  |
| O=[N+]([O-])c1ccc(/C=N/N=C/c2ccccc2)s1 | 29 | 45 | 2.5 µM | 17 | > 100 µM | 40 | 7.26 µM | 1.43 µM | 9.21 µM | > 10 µM | 0.93 µM | 14 | 0.13 | 6 |  |  | 5 | 3.68 |
| C(=N\N=C\c1ccco1)/c1ccc(OCc2ccccc2)cc1 |  |  | > 10 µM |  |  |  | > 10 µM | > 10 µM | > 10 µM | > 10 µM | > 10 µM |  |  |  |  |  |  |  |
